Assay outcomes from PubChem BioAssay.
This is a sample that favours compounds with a hit; in the whole collection about 3% have one here.
aDG glyco up – increases alpha dystroglycan glycosylation; activation, % at 10 µM; Pro5-aDG cells, alpha-DG glycosylation AlphaScreen (IIH6); 0% Pro5, 100% B10-LARGE cell signal; 360,000 compounds, 0.22% hits;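 active means activation of at least 8% versus controls, or a plate z-score of at least 8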;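 further: Pro5 are CHO cells carrying HIG-tagged alpha-DG that lacks glycosylation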
GC-B act – GC-B (human) receptor activation. P20594. HEK293-GC-B cells, CNP EC30, cGMP TR-FRET; 0% at EC30 CNP, 100% saturating CNP. activation, % at 10 µM. 370,000 compounds, 0.11% hits;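 active means activation at 10 µM reaching about 35% in either raw or pattern-adjusted values, limit read from the data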
JMJD2C inh – human JMJD2C demethylase inhibition; Q9H3R0; GST-JMJD2C(1-420) H3K9me3 demethylation, DELFIA europium; inhibition, % at 2.35 µM; 330,000 compounds, 0.069% hits; AID 2099;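 active means more than half of a compound's replicate wells show inhibition beyond 50%, single wells judged on their own value; inconclusive means some, but no more than half, of replicates pass 50% inhibition; inactive means no replicate passes 50% inhibition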;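 further: signal counts dimethyl H3K9 product captured on neutravidin plate; 0% = median of DMSO wells and 100% = 0.3 times that DMSO median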
Target sequence (Q9H3R0 1-420 limits assumed): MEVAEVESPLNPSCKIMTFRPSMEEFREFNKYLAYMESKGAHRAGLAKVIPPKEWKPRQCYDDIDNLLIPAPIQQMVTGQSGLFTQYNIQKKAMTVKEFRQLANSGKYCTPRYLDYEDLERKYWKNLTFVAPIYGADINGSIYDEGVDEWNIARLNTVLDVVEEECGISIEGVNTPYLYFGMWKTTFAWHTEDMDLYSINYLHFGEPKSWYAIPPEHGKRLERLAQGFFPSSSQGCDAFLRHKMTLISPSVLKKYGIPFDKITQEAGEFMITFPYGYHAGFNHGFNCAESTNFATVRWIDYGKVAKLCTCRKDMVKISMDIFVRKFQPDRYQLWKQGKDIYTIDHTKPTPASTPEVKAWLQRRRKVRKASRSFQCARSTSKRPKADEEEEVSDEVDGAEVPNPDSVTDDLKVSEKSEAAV
NR3A LBD binder – modulates the human NR3A ligand-binding domain | NR3A LBD differential scanning fluorimetry, Tm shift; 0% = protein alone, 100% = glycine-bound protein | Tm shift relative to glycine control, % at 25 µM | 340,000 compounds, 2.5% hits | AID 1259313;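 active means melting temperature shift of at least 10% of the positive control shift, at one fixed dose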
Lipid droplet – hepatic lipid droplet formation modulation | 240,000 compounds, 0.4% hits | inhibition, % at 6.5 µM | AML12 mouse hepatocytes, oleate lipid droplets, BODIPY imaging;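 active means lipid droplet intensity inhibited by at least 50%, with more than 500 cells counted; inconclusive means wells with under 300 cells, treated as cytotoxic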
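System: AML12 hepatocytes (mouse). Probe or stimulus: oleic acid at 100 µM to induce lipid droplet formation. Times: overnight treatment with compound plus oleate. Detection: Image-based BODIPY and DAPI two-channel analysis. Evaluation: percent inhibition of filter-corrected integrated lipid droplet intensity per well.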
NPR1 activator – GC-A (human) enzyme activation; P16066; HEK293 GC-A cells, cGMP TR-FRET, EC30 ANP; 0% at EC30 ANP, 100% saturating ANP; activation, % at 10 µM; 370,000 compounds, 0.14% hits; AID 1671463; in the data active means activation above about 40%
Hep lipid conf – hepatic lipid droplet formation inhibition, confirmed; shares compounds with Lipid droplet; AML12 mouse hepatocytes, BODIPY lipid droplet imaging; droplets induced with 100 µM oleic acid; inhibition, % at 5.2 µM; 870 compounds, 65% hits; AID 463183;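 active means inhibition of lipid droplet metric at least 50%, with more than 300 cells in each of four replicates; inconclusive means wells under 300 cells, flagged as toxic or low count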;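 further: plate controls were DMSO with oleic acid for no effect and 5 µM Triacsin-C for full effect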
AML12 tox img – AML12 hepatocyte cytotoxicity (counter-screen) | shares compounds with Lipid droplet | AML12 mouse hepatocytes, DAPI nuclear morphology cytotoxicity imaging; stronger effect = higher value; cells fed 100 µM oleate overnight | z-score at 5 µM | 870 compounds, 3% hits; in the data active means z-score above about 6.3;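 further: compound exposure lasted overnight at 37 °C before fixation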
AML12 tox ATP – confirmation of cytotoxicity in AML12 mouse hepatocytes; shares compounds with Lipid droplet; cytotoxicity, % at 50 µM; AML12 mouse hepatocyte viability, ATP luminescence; cells loaded with 100 µM oleic acid; 530 tested, under 10 active;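 active means cytotoxicity above 50% in each of four replicates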;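 further: compound exposure lasted overnight at 37 °C before the ATP read; 0% = DMSO-treated cells and 100% = wells with no cells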
Starred values were filed as active, the others as inactive; u = inconclusive; x = not tested or not shown; ! = not active in a repeat.

SMILES	aDG glyco up	GC-B act	JMJD2C inh	NR3A LBD binder	Lipid droplet	NPR1 activator	Hep lipid conf	AML12 tox img	AML12 tox ATP
CCOc1ccccc1NC(=O)/C(C#N)=C/c1c(C)nn(-c2ccc(F)cc2)c1Cl	-0.5	-6.4	-21.3	2.0	-23.4	-8.2	x	x	x
COc1ccccc1CNC(=O)NC1CCN(CC(=O)Nc2ccc3c(c2)OCCO3)CC1	x	-0.3	x	x	x	-3.8	x	x	x
CC1=C(C(=O)NC2CCCc3c2cnn3-c2cccc(C)c2C)OCCO1 (stereo unspecified)	2.3	-4.1	-1.9	0.6	62.8*	2.9	104.9*	-0.495	15.6
Cc1cccc(NC(=O)Cn2cc(C(=O)C3CC3)c3ccccc32)c1	0.1	-6.2	-0.9	-2.2	51.0*	-2.9	93.3*	-0.11	19.8
CCc1cc2c(=O)c(-c3nc4ccccc4n3C)c(C)oc2c(CN2CCOCC2)c1O	-0.1	0.6	23.2	-3.9	50.0*	-2.8	88.3*	-0.823	3.4
Cc1cc(NC(=O)c2ccc(NS(=O)(=O)c3ccccc3)cc2)no1	x	9.0	x	x	x	-1.3	x	x	x
Cc1cccc2sc(NC(=O)C3CC3)nc12	0.0	2.7	4.3	-0.7	x	27.8	x	x	x
Cc1ccccc1OCc1n(CC(=O)OC2CC(C)CCC2C(C)C)c2ccccc2[n+]1C (stereo unspecified)	0.3	-8.0	-10.1	-9.4	53.9*!	-36.9	7.7	-1.46	x
COc1cc2cc(C(=O)N/N=C/c3ccccc3Cl)[nH]c2cc1OC	-0.2	2.6	0.8	-4.0	16.5	3.1	x	x	x
CCCC1CC(C#N)N(N(C)C)C1=C(C#N)C#N (stereo unspecified)	0.0	5.1	-1.2	-2.2	4.0	-1.8	x	x	x
CN(C)c1nc(N/N=C/c2c[nH]c3ccccc23)nc(N2CCOCC2)n1	0.6	-0.9	-1.4	9.2	131.1*	0.0	86.4*	22.2*	x
COc1ccc(OC)c(CCNC(=O)C(C)n2nc(C)c3c(C)n(-c4ccc(C)cc4)nc3c2=O)c1 (stereo unspecified)	0.3	0.8	2.0	1.1	60.3*	3.6	99.3*	-0.0521	22.5
C#CC(=O)N(c1ccc(OC)c(OC)c1)C(C(=O)NC1CCCC1)c1cccs1 (stereo unspecified)	-0.4	x	-10.8	0.5	109.5*	x	u	34.8*	x
COc1ccccc1/C=C/C(=O)NCC(=O)N/N=C/c1cc(Br)ccc1OC	1.6	1.5	-2.8	0.0	72.8*	-2.4	105.9*	-1.08	17.9
Cc1cc(O)c(/C=N/Nc2cccc(Cl)c2)c(=O)o1	-0.1	4.3	6.0	2.5	x	-5.4	x	x	x
CC(C)(C)NC(=O)C(c1ccc(O)cc1)N(Cc1ccco1)C(=O)Cn1nnc(-c2cccs2)n1 (stereo unspecified)	-0.2	-2.8	8.5	1.1	2.4	-5.5	x	x	x
COc1ccc(CNC(=O)C2CCCN(C(=O)Nc3ccccc3OC)C2)cc1 (stereo unspecified)	0.0	4.6	-4.9	-1.9	81.1*	2.4	98.8*	-0.726	10.1
CCCC[C@H]1C2CC(OC(=O)Nc3ccc4c(c3)OCO4)C(C2)[C@H]2CCCCN21 (stereo partly specified)	x	1.2	x	x	x	4.4	x	x	x
CC(=O)c1cccc(NC(=O)C2(C)Cc3c(-c4ccccc4)ccnc3O2)c1 (stereo unspecified)	0.2	-1.1	x	x	x	-1.8	x	x	x
CCC(C)C(NC(=O)c1ccccc1NC(=O)c1ccc(OC)cc1)C(=O)NCc1ccco1 (stereo unspecified)	0.0	-5.1	-3.0	-9.3	69.8*	-0.8	100.5*	-0.821	12.2
CC(=O)Nc1cccc(OCC(=O)NC(C)c2ccc3ccccc3c2)c1 (stereo unspecified)	0.0	0.6	19.2	2.5	68.5*	-2.7	38.4	0.155	x
O=C(c1ccc(S(=O)(=O)Nc2cccc(C(F)(F)F)c2)cc1)N1CCOCC1	0.3	7.1	-2.5	3.8	58.1*	3.5	90.2*	0.612	17.6
Clc1ccc(-n2c(SCc3cccc4ccccc34)nnc2-c2cccnc2)cc1	x	-11.3	x	x	x	-12.4	x	x	x
CCOc1ccc2[nH]c(C(=O)N/N=C/c3ccc(OC)cc3)cc2c1	-0.1	-6.9	-3.5	x	-201.6	-7.7	x	x	x
CCOc1ccc(CCNC(=O)C2(c3ccccc3)CC2)cc1OCC	0.6	-1.4	-0.6	0.3	56.4*	-2.7	82.7*	-0.355	13.4
SMILES	aDG glyco up	GC-B act	JMJD2C inh	NR3A LBD binder	Lipid droplet	NPR1 activator	Hep lipid conf	AML12 tox img	AML12 tox ATP
C#CCOCCOCCOCCNc1nc(N2CCOCC2)nc(N2CCN(C(=O)[C@H]([C@@H](C)CC)n3cc([C@@H](N)Cc4ccc(O)cc4)nn3)CC2)n1	0.0	x	-0.5	-0.4	55.0*	x	13.3	-0.697	x
Cc1cc(NCCCN)nc(-c2ccccc2O)n1	0.0	3.6	-3.2	-0.6	2.6	-2.7	x	x	x
CC(=O)Nc1ccc(S(=O)(=O)NCCCc2ccccc2)cc1	0.1	6.3	-2.8	-0.5	-1.1	-2.4	x	x	x
CC1=C/C(=N\Nc2ccccc2[N+](=O)[O-])CC(C)(C)C1	-0.4	-8.5	-0.7	-0.8	76.8*	-6.0	114.7*	-0.266	x
COc1ccccc1-c1cc(C(F)(F)F)nc(S(=O)(=O)CCCC(=O)O)n1	0.0	4.9	-2.0	-1.6	13.9	32.3	x	x	x
CCOc1ccc2nc(-c3ccccc3)nc(SCC(=O)Nc3ncc(C)s3)c2c1	0.1	-5.2	-2.6	-2.0	100.7*	-2.7	106.8*	0.115	6.8
COc1ccc(CNC(=O)CN2C(=O)NC(C)(c3cccc4ccccc34)C2=O)cc1OC (stereo unspecified)	-0.1	-1.7	0.6	0.9	77.5*	-1.7	105.2*	-0.253	14.3
Cc1cc(C(=O)NC2CCCc3c2cnn3-c2ccc(C)c(C)c2)nc(C)n1 (stereo unspecified)	2.3	9.2	2.8	-3.5	58.3*	3.6	61.8	-1.08	0.3
Cc1ccc(C(=O)CC2(O)C(=O)N(CCc3ccccc3)c3ccc(Br)cc32)o1 (stereo unspecified)	1.6	-7.7	0.1	-2.1	53.4*	-8.8	82.8*	-0.621	4.3
COc1cc2ncc(C(=O)c3ccccc3)c(N3CCN(Cc4ccccc4)CC3)c2cc1OC	0.0	2.6	12.8	-5.9	26.6	2.9	x	x	x
COc1ccc(N=C/C=C2/C=C(c3ccccc3)OC(C)(C)O2)cc1	0.6	0.8	28.8	1.9	61.2*	-1.2	-8.2	-0.0539	x
O=C(Nc1ccc(NC(=O)c2ccncc2)cc1)c1ccncc1	x	-1.4	1.3	x	30.2	3.4	x	x	x
Cc1ccc(NC(=O)c2ccc3snnc3c2)cc1	0.3	10.1	-28.0	1.2	2.7	-0.7	x	x	x
CCn1cc(Cl)c(C(=O)Nc2nccs2)n1	-0.1	2.4	-6.8	0.7	-8.7	2.5	x	x	x
CCC12CN(C(=O)c3ccc([N+](=O)[O-])cc3)CC(CC)(CN(C(=O)c3ccc([N+](=O)[O-])cc3)C1)C2=O	0.0	-3.1	-13.7	-1.4	-13.7	0.4	x	x	x
